# An excerpt weighted towards active compounds, which were near 4.3% of everything screened.
# MC4R barr agon = MC4R agonists recruiting beta-arrestin, primary screen, cell-based, luminescence, agonist arm of biased-ligand search; 360,000 compounds, 0.98% hits; AID 540308, 2011; Melanocortin receptor 4 (Homo sapiens), P32245; activation, % at 8.9 µM; U2OS MC4R beta-arrestin complementation; percent of melanotan II response, DMSO zero;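 active means activation above a per-plate cutoff, the mean activation of sample wells on that plate plus 3 SD, cut at about 8% in these data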
# TAAR1 ag = human TAAR1 agonists, primary screen, Fluo-8 calcium fluorescence, CHO RD-HGA16 cells. 360,000 compounds, 0.99% hits. AID 624467, 2012. vehicle wells 0%, saturating PEA agonist 100%. activation, % at 3 µM. Trace amine-associated receptor 1 (Homo sapiens), Q96RJ0;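 active means activation above the mean activation of all test compounds in the run plus 3 SD, cut at about 38% in these data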
#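 Test system: RD-HGA16 (CHO) cells co-expressing Gα16 and hTAAR1; dosing: one-point dosing at 3 µM (nominal); timing: 17-24 h seeding, 75 min 37 °C dye, 30 min RT; signal: kinetic Fluo-8 calcium fluorescence; read-out basis: % activation relative to PEA EC100 response; controls: DMSO and PEA EC100; replicates: n 1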
# TAAR1 antagonist = human TAAR1 antagonists, primary screen, Fluo-8 calcium fluorescence, CHO RD-HGA16 cells. inhibition, % at 3 µM. antagonist. 360,000 compounds, 1.5% hits. Trace amine-associated receptor 1 (Homo sapiens), Q96RJ0;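 active means inhibition above a per-plate cutoff, the mean inhibition of test compounds on that plate plus 3 SD, cut at about 49% in these data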
#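 Material: RD-HGA16 CHO cells with stable hTAAR1 and Gα16; Dosing: single nominal final test compound concentration of 3 µM; Schedule: seeding 17-24 h prior, 75-min 37 °C, 30-min RT dye loading; Detection: kinetic Fluo-8 calcium fluorescence measurement; Measure: % inhibition from peak post-agonist over basal fluorescence ratio; Benchmarks: vehicle and agonist controls.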
# m5-HT2A agonist = mouse Htr2a agonists via beta-arrestin recruitment, primary screen, cell-based, luminescence. 5-hydroxytryptamine receptor 2A (Mus musculus), P35363. 360,000 compounds, 0.66% hits. activation, % at 7.6 µM. CHO-K1 mHTR2A beta-arrestin complementation; percent of 30 µM serotonin response;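 active means activation above a run cutoff, the mean activation of all tested compounds plus 3 SD, cut at about 14% in these data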
# Beta2AR agonist = beta2AR agonists driving receptor internalization, primary screen, cell-based, FAP fluorogen, flow cytometry | 340,000 compounds, 0.43% hits | AID 504454, 2011 | response, % (concentration not given with the values) | Beta-2 adrenergic receptor (Homo sapiens), P07550 | Am2.2-beta2AR cells;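 active means response above a set limit, near 3 SD of response in nonfluorescent compounds, cut at about 42% in these data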
# Target sequence (P07550 whole entry, looked up): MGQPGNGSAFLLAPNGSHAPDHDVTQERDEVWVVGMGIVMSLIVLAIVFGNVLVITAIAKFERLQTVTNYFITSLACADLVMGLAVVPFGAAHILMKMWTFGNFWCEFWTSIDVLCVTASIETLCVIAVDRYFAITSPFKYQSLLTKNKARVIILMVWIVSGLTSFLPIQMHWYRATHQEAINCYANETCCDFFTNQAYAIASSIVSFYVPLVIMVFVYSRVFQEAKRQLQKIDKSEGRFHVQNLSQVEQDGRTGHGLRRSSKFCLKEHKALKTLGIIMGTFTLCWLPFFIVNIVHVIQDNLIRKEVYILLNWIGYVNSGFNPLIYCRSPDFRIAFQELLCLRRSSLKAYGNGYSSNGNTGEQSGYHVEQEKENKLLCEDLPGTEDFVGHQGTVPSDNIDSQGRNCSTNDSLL
# MC4R antagonist = MC4R antagonists of cAMP signaling, primary screen, cell-based, TR-FRET, antagonist arm of biased-ligand search; AID 540295, 2011; inhibition, % at 6.5 µM; MC4R-expressing cells, MTII-stimulated cAMP, LANCE TR-FRET; 360,000 compounds, 0.48% hits; Melanocortin receptor 4 (Homo sapiens), P32245;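 active means inhibition above its plate's cutoff, the mean of tested wells on that plate plus 3 SD, cut at about 29% in these data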
#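 Assay system: human MC4R-expressing U2OS cells; reagent: Melanotan II stimulation of cells; dosing: 6.5 µM single dose; timing: compound 30 min, challenge 1 h, detection 1 h; signal: TR-FRET cAMP assay; replicates: one well per compound, no replicates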
# TAAR1 nonsel count = nonselective antagonists in TAAR1 counter-screen cells, counter-screen for hTAAR1 antagonist project, cell-based, fluorescence, calcium; counterscreen cell line, antagonist mode; shares compounds with TAAR1 antagonist; 2,400 compounds, 77% hits; inhibition, % at 3 µM; in the data active means inhibition above about 22%;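 further: CHO-Ga16 host cells stimulated with ATP at an EC80 level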
# TAAR1 ant conf = human TAAR1 antagonists, retest of hits, confirmation, cell-based, fluorescence; 2,400 compounds, 40% hits; TAAR1-expressing cells, fluorescence antagonist read-out; shares compounds with TAAR1 antagonist; inhibition, % at 3 µM; AID 651785, 2012; in the data active means inhibition above about 49%;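 further: CHO-Ga16 host cells challenged with agonist PEA near its EC80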
# Ga16 nonsel ag = calcium activation in Ga16-expressing cells, counter-screen for TAAR1 antagonist project, cell-based, fluorescence. shares compounds with TAAR1 antagonist. agonist counterscreen. activation, % at 3 µM. 2,400 compounds, 18% hits. AID 651953, 2012; in the data active means activation above about 12%
# TAAR1 ag counter = TAAR1 activation by candidate antagonists – cell-based, fluorescence, counter-screen for TAAR1 antagonist project. activation, % at 3 µM. AID 651955, 2012. 2,400 compounds, 2% hits. shares compounds with TAAR1 antagonist. hTAAR1 cell line, agonist mode; in the data active means activation above about 37%;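 further: CHO cells stably expressing TAAR1 with calcium dye readout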
# Numbers stand for hits; - = inactive; . = no result given.
SMILES,MC4R barr agon,TAAR1 ag,TAAR1 antagonist,m5-HT2A agonist,Beta2AR agonist,MC4R antagonist,TAAR1 nonsel count,TAAR1 ant conf,Ga16 nonsel ag,TAAR1 ag counter
CCCCC[C@@H](C)N1C[C@H](COCc2ccccc2)Oc2cc(N3CCC[C@H]3C(N)=O)ccc2S1(=O)=O,.,-,-,-,.,.,.,.,.,.
Cc1ccc(S(=O)(=O)CCC(=O)OCC(=O)NC(C)c2ccc(F)cc2)cc1 (configuration not stated),-,-,-,-,-,-,.,.,.,.
CCN=C1SC(C(=O)Nc2cccc(Br)c2)CC(=O)N1CC (configuration not stated),-,-,75.5,-,-,-,37.3,62.9,-,-
COc1ccc(C(=O)N2CCC[C@@H]2C(=O)N2CCC[C@@H]2C(=O)NCc2ccccc2)cc1F,.,-,-,.,.,.,.,.,.,.
CCOC(=O)C1=CN(Cc2cccc(-c3cccnc3)c2)S(=O)(=O)N(C)C1C (configuration not stated),-,-,49,-,-,-,21,-,-,-
CCOC(=O)N1CCN(C(=O)CNC(=O)c2nn(-c3ccc(OC)c(Cl)c3)c(=O)c3ccccc23)CC1,-,-,62,-,-,-,32,-,-,-
COc1ccc(CN(Cc2cc3ccc(C)cc3[nH]c2=O)Cc2nnnn2C2CCCC2)cc1,-,-,56,-,-,-,-,-,-,-
CCN1C(=O)C(CC(=O)Nc2ccc(OC)cc2)N(CCCN2CCN(c3ccc(F)cc3)CC2)C1=S (configuration not stated),-,-,66,-,-,-,32,-,17,-
COc1ccc(NC(=O)c2oc3ccc(S(=O)(=O)N4CCC5(CC4)OCCO5)cc3c2C)cc1,-,-,56.5,-,-,-,40.0,56.0,14.2,-
OC(c1ccc(F)c(F)c1)c1nc(-c2ccc3ccccc3c2)cs1 (configuration not stated),-,-,55,-,.,-,32,-,13,-
COc1cc(-c2cc(C(=O)Nc3ccc(S(N)(=O)=O)cc3)c3ccccc3n2)cc(OC)c1OC,-,-,-,-,-,-,.,.,.,.
O=C1/C(=C/c2ccc(O)cc2)SC(=S)N1Cc1cccnc1,-,-,-,-,-,-,.,.,.,.
COc1cc2c(cc1OC)/C(=C/C(=O)c1cccc([N+](=O)[O-])c1)NCC2,-,-,50,-,-,-,26,-,-,-
CCCc1cc(C(=O)Nc2ccc(C(=O)c3ccccc3)cc2)n(C)n1,-,-,71.9,-,-,-,33.9,54.7,-,-
Oc1ccc(Nc2nnc(-c3ccc(O)cc3)c3ccccc23)cc1,-,-,-,-,-,-,.,.,.,.
CC(C)C[C@H]1COc2cc(Br)ccc2S(=O)(=O)N1Cc1ccc(F)cc1F,.,-,-,.,.,.,.,.,.,.
COc1cc(NC(=O)COc2ccc3c(C)cc(=O)oc3c2C)cc(OC)c1OC,-,-,-,-,-,-,.,.,.,.
Cc1ccc(N(CC(=O)N2CCCCCC2)S(C)(=O)=O)cc1,-,-,-,-,.,-,.,.,.,.
N#Cc1ccc(NC(=O)COC(=O)CCc2nc3ccccc3c(=O)[nH]2)cc1,-,-,-,-,-,-,.,.,.,.
COc1ccc(NC(=O)C2(C)CCN2CCOc2ccccc2)cc1OC (configuration not stated),-,-,-,-,.,-,.,.,.,.
O=C(N/N=C/c1sc(=O)n(Cc2ccc(Br)cc2)c1Cl)c1ccco1,26.1,-,81.2,-,-,-,39.0,77.3,17.0,-
CCOC(=O)C1C(=O)C=C(c2ccccc2)CC1c1ccccc1 (configuration not stated),-,-,59,-,-,-,30,-,-,-
NS(=O)(=O)c1cccc(NC(=O)CC2(CC(=O)O)CCCC2)c1,-,-,-,-,-,-,.,.,.,.
COc1cccc(CN(C)C(=O)C(CCSC)NS(=O)(=O)c2ccc3c(c2)OCCO3)c1OC (configuration not stated),-,-,75.0,-,-,-,37.5,62.8,11.7,-
O=C(c1ccc(CSc2nc3ccncc3[nH]2)cc1)N1CCCCC1,-,-,-,-,-,-,.,.,.,.
SMILES,MC4R barr agon,TAAR1 ag,TAAR1 antagonist,m5-HT2A agonist,Beta2AR agonist,MC4R antagonist,TAAR1 nonsel count,TAAR1 ant conf,Ga16 nonsel ag,TAAR1 ag counter
CC(=O)n1cc([C@@H]2C=C(C(=O)N3CCN(Cc4ccccc4)CC3)O[C@H](OCc3ccc(CO)cc3)C2)c2ccccc21,-,-,52,-,-,-,-,-,-,-
NC(=O)c1ccsc1NC(=O)CN1CCN(S(=O)(=O)c2ccccc2C(F)(F)F)CC1,-,-,89,-,-,-,30,65,20,-
O=C1S/C(=C/c2ccc(N3CCOCC3)o2)C(=O)N1Cc1ccc(F)cc1,-,-,-,-,-,-,.,.,.,.
O=C(COC(=O)c1ccc2ccccc2n1)NC1CCCCC1,-,-,-,-,-,-,.,.,.,.
COc1ccc(-n2nc(C(=O)NCC(=O)Nc3cccc(NC(C)=O)c3)c3ccccc3c2=O)cc1,-,-,-,-,-,-,.,.,.,.
N/C(=N\OC(=O)c1cccs1)C1(c2ccc(Cl)cc2Cl)CC1,-,-,-,-,-,-,.,.,.,.
F[B-](F)(F)c1cncnc1,.,-,-,.,.,.,.,.,.,.

# Screening results as filed in PubChem.
